Experimental findings from ChEMBL document CHEMBL1149822, “Synthesis, antimicrobial and anti-inflammatory activities of some 1,2,4-triazolo[3,4-b][1,3,4]thiadiazoles and 1,2,4-triazolo[3,4-b][1,3,4]thiadiazines bearing trichlorophenyl moiety” (2008) are described below.

SMILES strings stand for the structures. Converted amounts (≈) assume the structure as drawn.

Type in all cases: functional
The test system of assay [1] is Escherichia coli. Put plainly: Antibacterial activity against Escherichia coli ATTC 25922 after 16 to 18 hrs by serial plate dilution method. As to conditions: ATCC25922. The method, boiled down: (§1)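 Serial dilutions were made in Mueller-Hinton broth in tubes, adjusted to […] with phosphate buffer, and inoculated with a standardized bacterial suspension. Tubes were incubated at 37 °C for 16–18 h. MIC was taken as the lowest concentration with no visible growth.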

In assay [2] the test system is Escherichia coli. The assay is described as follows: microbe, parasite or virus in culture. As to conditions: ATCC25922, read-out: IZ.
In assay [3] the test system is Klebsiella pneumoniae. Put plainly: Antibacterial activity against Klebsiella pneumoniae after 16 to 18 hrs by serial plate dilution method. Put shortly:
as §1

Assay [4] concerns Klebsiella pneumoniae. The assay is described as follows: microbe, parasite or virus in culture. As to conditions: read-out: IZ.
Assay [5] deals with Pseudomonas aeruginosa. Put plainly: Antibacterial activity against Pseudomonas aeruginosa ATTC 27853 after 16 to 18 hrs by serial plate dilution method. As to conditions: ATCC27853. Put shortly:
as §1

Assay [6] relates to Pseudomonas aeruginosa. Put plainly: microbe, parasite or virus in culture. As to conditions: ATCC27853, read-out: IZ.
Assay [7] relates to Staphylococcus aureus. The assay is described as follows: Antibacterial activity against Staphylococcus aureus ATTC 25923 after 16 to 18 hrs by serial plate dilution method. Put shortly:
as §1

The subject of assay [8] is Staphylococcus aureus. Put plainly: Antibacterial activity against Staphylococcus aureus ATTC 25923 at […] ug/ml after 3 to 4 days. As to conditions: read-out: IZ.
In assay [9] the test system is Talaromyces marneffei. The assay is described as follows: Antifungal activity against Penicillium marneffei by serial plate dilution method. Put shortly:
(§2)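 Agar of peptone 1 g, D-glucose 4 g and agar 2 g per 100 mL water, pH 5.7, was lawned with a fungal spore suspension in normal saline. The excess was decanted and plates were dried at 37 °C for 1 h. Wells were punched and compounds in DMSO were added, with a DMSO control. Plates were run in triplicate at 37 °C for 3–4 days, and the inhibition zone diameter was measured.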

The test system of assay [10] is Talaromyces marneffei. Put plainly: Antifungal activity against Penicillium marneffei at […] ug/ml after 3 to 4 days. As to conditions: read-out: IZ.
Assay [11] deals with Trichophyton mentagrophytes. The assay is described as follows: Antifungal activity against Trichophyton mentagrophytes by serial plate dilution method.
The subject of assay [12] is Trichophyton mentagrophytes. The assay is described as follows: Antifungal activity against Trichophyton mentagrophytes at […] ug/ml after 3 to 4 days. As to conditions: read-out: IZ.
For assay [13], the system named is Aspergillus flavus. Put plainly: Antifungal activity against Aspergillus flavus NCIM 524 by serial plate dilution method. The method, boiled down: as §2
The test system of assay [14] is Aspergillus flavus. The assay is described as follows: Antifungal activity against Aspergillus flavus NCIM 524 at […] ug/ml after 3 to 4 days. As to conditions: read-out: IZ.
For assay [15], the system named is Aspergillus fumigatus. The assay is described as follows: Antifungal activity against Aspergillus fumigatus NCIM 902 by serial plate dilution method.
In assay [16] the test system is Aspergillus fumigatus. Put plainly: Antifungal activity against Aspergillus fumigatus NCIM 902 at […] ug/ml after 3 to 4 days. As to conditions: read-out: IZ.
For another assay, the system named is Rattus norvegicus. Put plainly: Antiinflammatory activity against carrageenan-induced paw oedema in albino rat at 50 mg/kg, po relative to control. The method, boiled down:
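Albino rats of 180–250 g were fasted 18 h and placed in groups of six. Samples were suspended in 2% w/v acacia mucilage, and the vehicle group served as control. 30 min after dosing, carrageenan (1 mg mL⁻¹, 0.1 mL) was injected subcutaneously into the right hind paw. Paw volume was measured immediately and at 3 h, and % oedema inhibition was calculated versus vehicle controls.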
(The carrageenan paw model is a standard test of acute inflammation.)

Assay [17] concerns Trichophyton mentagrophytes. The assay is described as follows: Antifungal activity against Trichophyton mentagrophytes at 12 ug/ml after 3 to 4 days. As to conditions: read-out: IZ. Put shortly: as §2
The subject of assay [18] is Aspergillus flavus. Put plainly: Antifungal activity against Aspergillus flavus NCIM 524 at 12 ug/ml after 3 to 4 days. As to conditions: read-out: IZ. The method, boiled down:
as §2

Take `COc1ccc(C2=Nn3c(nnc3-c3cc(Cl)cc(Cl)c3Cl)SC2)cc1`: the minimal inhibitory concentration (MIC) (with Escherichia coli [1]; in the assay on Klebsiella pneumoniae [3]; against Pseudomonas aeruginosa [5]; with Staphylococcus aureus [7]; with Talaromyces marneffei [9]; in assay [11]) was 6.25 mg/L (≈ 14.7 µM) each time. The MIC with Aspergillus flavus [13] and with Aspergillus fumigatus [15] was 6.25 mg/L (≈ 14.7 µM) throughout. Besides, the zone of inhibition at 6.25 µg/mL (with Escherichia coli [2]; with Klebsiella pneumoniae [4]; with Pseudomonas aeruginosa [6]; in the assay on Staphylococcus aureus [8]; in the assay on Talaromyces marneffei [10]; in [12]) was 16 mm throughout. The zone of inhibition at 6.25 µg/mL with Aspergillus flavus [14] and in the assay with Aspergillus fumigatus [16] was 16 mm throughout. 50 mg/kg produced 19.4% inhibition in vivo in the assay on Rattus norvegicus.
For the compound `CSc1ccc(C2=Nn3c(nnc3-c3cc(Cl)cc(Cl)c3Cl)SC2)cc1`, the MIC (in the assay on Escherichia coli [1]; in the assay with Klebsiella pneumoniae [3]; against Pseudomonas aeruginosa [5]; with Staphylococcus aureus [7]; in the assay on Talaromyces marneffei [9]; in assay [11]) was 6.25 mg/L (≈ 14.1 µM) throughout. The MIC against Aspergillus flavus [13] and against Aspergillus fumigatus [15] was 6.25 mg/L (≈ 14.1 µM) in each case. Moreover, the zone of inhibition at 6.25 µg/mL (in the assay on Escherichia coli [2]; in the assay with Klebsiella pneumoniae [4]; in the assay with Pseudomonas aeruginosa [6]; with Staphylococcus aureus [8]; in the assay with Talaromyces marneffei [10]; in assay [12]) was 16 mm each time. The zone of inhibition at 6.25 µg/mL with Aspergillus flavus [14] and in the assay on Aspergillus fumigatus [16] was 16 mm in each case. Moreover, in the assay on Rattus norvegicus, the inhibition in vivo at 50 mg/kg was 9.67%.
Regarding `Clc1cc(Cl)cc(-c2nn3c(-c4cc(Cl)cc(Cl)c4Cl)nnc3s2)c1`, the minimal inhibitory concentration (MIC) (against Escherichia coli [1]; with Klebsiella pneumoniae [3]; in the assay on Pseudomonas aeruginosa [5]; in the assay with Staphylococcus aureus [7]; against Talaromyces marneffei [9]; in assay [11]) was 6.25 mg/L (≈ 13.9 µM) each time. In addition, the minimum inhibitory concentration (MIC) in the assay with Aspergillus flavus [13] and in the assay with Aspergillus fumigatus [15] was 6.25 mg/L (≈ 13.9 µM) in each case. The zone of inhibition at 6.25 µg/mL (with Escherichia coli [2]; in the assay with Klebsiella pneumoniae [4]; in the assay with Pseudomonas aeruginosa [6]; with Staphylococcus aureus [8]; in the assay on Talaromyces marneffei [10]; in [12]) was 16 mm throughout. Besides, the zone of inhibition at 6.25 µg/mL in the assay with Aspergillus flavus [14] and in the assay on Aspergillus fumigatus [16] was 16 mm throughout.
Take `Clc1cc(Cl)c(Cl)c(-c2nnc3sc(COc4ccccc4)nn23)c1`: the MIC in the assay with Escherichia coli [1] is 6.25 mg/L (≈ 15.2 µM); in the assay on Klebsiella pneumoniae [3] it was 6.25 mg/L (≈ 15.2 µM); against Pseudomonas aeruginosa [5] it was 6.25 mg/L (≈ 15.2 µM); in the assay on Staphylococcus aureus [7], 6.25 mg/L (≈ 15.2 µM); in the assay on Talaromyces marneffei [9], 6.25 mg/L (≈ 15.2 µM); in [11], 12 mg/L (≈ 29.1 µM). Also, the values for the MIC against Aspergillus flavus [13] and with Aspergillus fumigatus [15] were 12 mg/L (≈ 29.1 µM) and 6.25 mg/L (≈ 15.2 µM), respectively. In addition, the zone of inhibition at 6.25 µg/mL with Escherichia coli [2], in the assay with Klebsiella pneumoniae [4], with Pseudomonas aeruginosa [6], with Staphylococcus aureus [8], in the assay with Talaromyces marneffei [10] and in the assay on Aspergillus fumigatus [16] was 16 mm in each case. The zone of inhibition at 12 µg/mL (in assay [17]; in the assay on Aspergillus flavus [18]) was 11 mm in each case.
As to `Clc1cc(Cl)c(Cl)c(-c2nnc3sc(-c4ccncc4Br)nn23)c1`, the minimal inhibitory concentration (MIC) (in the assay on Escherichia coli [1]; against Klebsiella pneumoniae [3]; with Pseudomonas aeruginosa [5]; against Staphylococcus aureus [7]; with Talaromyces marneffei [9]; in assay [11]) was 6.25 mg/L (≈ 13.5 µM) in each case. Moreover, the MIC against Aspergillus flavus [13] and in the assay with Aspergillus fumigatus [15] was 6.25 mg/L (≈ 13.5 µM) in each case. The zone of inhibition at 6.25 µg/mL (in the assay on Escherichia coli [2]; with Klebsiella pneumoniae [4]; with Pseudomonas aeruginosa [6]; in the assay with Staphylococcus aureus [8]; in the assay on Talaromyces marneffei [10]; in [12]) was 16 mm each time. Moreover, the zone of inhibition at 6.25 µg/mL in the assay with Aspergillus flavus [14] and in the assay with Aspergillus fumigatus [16] was 16 mm in each case. In addition, the inhibition in vivo at 50 mg/kg with Rattus norvegicus is 19.4%.
In the case of `NC(=O)c1cc(C2=Nn3c(nnc3-c3cc(Cl)cc(Cl)c3Cl)SC2)ccc1O`, the minimal inhibitory concentration (MIC) (in the assay on Escherichia coli [1]; with Klebsiella pneumoniae [3]; with Pseudomonas aeruginosa [5]; in the assay on Staphylococcus aureus [7]; with Talaromyces marneffei [9]; in assay [11]) was 6.25 mg/L (≈ 13.7 µM) in each case. Besides, the MIC in the assay with Aspergillus flavus [13] and in the assay on Aspergillus fumigatus [15] was 6.25 mg/L (≈ 13.7 µM) throughout. Moreover, the zone of inhibition at 6.25 µg/mL (in the assay on Escherichia coli [2]; in the assay on Klebsiella pneumoniae [4]; in the assay with Pseudomonas aeruginosa [6]; in the assay on Staphylococcus aureus [8]; in the assay on Talaromyces marneffei [10]; in assay [12]) was 16 mm in each case. Further, the zone of inhibition at 6.25 µg/mL in the assay on Aspergillus flavus [14] and in the assay on Aspergillus fumigatus [16] was 16 mm each time.
`Clc1ccc(C2=Nn3c(nnc3-c3cc(Cl)cc(Cl)c3Cl)SC2)cc1`: the MIC (against Escherichia coli [1]; with Klebsiella pneumoniae [3]; in the assay with Pseudomonas aeruginosa [5]; in the assay with Staphylococcus aureus [7]; in the assay on Talaromyces marneffei [9]; in [11]) was 6.25 mg/L (≈ 14.5 µM) each time. Moreover, the MIC in the assay on Aspergillus flavus [13] and against Aspergillus fumigatus [15] was 6.25 mg/L (≈ 14.5 µM) in each case. Also, the zone of inhibition at 6.25 µg/mL (with Escherichia coli [2]; in the assay with Klebsiella pneumoniae [4]; in the assay on Pseudomonas aeruginosa [6]; with Staphylococcus aureus [8]; in the assay on Talaromyces marneffei [10]; in [12]) was 16 mm throughout. Also, the zone of inhibition at 6.25 µg/mL in the assay on Aspergillus flavus [14] and in the assay with Aspergillus fumigatus [16] was 16 mm in each case. Moreover, in the assay on Rattus norvegicus, at 50 mg/kg the inhibition in vivo was 30.6%.
Take `Clc1cc(Cl)c(Cl)c(-c2nnc3sc(-c4ccncc4)nn23)c1`: the MIC (in the assay on Escherichia coli [1]; in the assay on Klebsiella pneumoniae [3]; in the assay on Pseudomonas aeruginosa [5]; against Staphylococcus aureus [7]; in the assay with Talaromyces marneffei [9]; in assay [11]) was 6.25 mg/L (≈ 16.3 µM) throughout. Besides, the MIC with Aspergillus flavus [13] and in the assay with Aspergillus fumigatus [15] was 6.25 mg/L (≈ 16.3 µM) throughout. Also, the zone of inhibition at 6.25 µg/mL (in the assay on Escherichia coli [2]; in the assay with Klebsiella pneumoniae [4]; in the assay with Pseudomonas aeruginosa [6]; in the assay with Staphylococcus aureus [8]; with Talaromyces marneffei [10]; in [12]) was 16 mm each time. For the same compound, the zone of inhibition at 6.25 µg/mL with Aspergillus flavus [14] and in the assay on Aspergillus fumigatus [16] was 16 mm each time. Moreover, the inhibition in vivo at 50 mg/kg with Rattus norvegicus amounted to 11.3%.

For orientation: MIC means the lowest concentration that inhibits growth of the organism. A lower MIC goes with a more susceptible organism. One may read the inhibition in vivo as the drop in the measured response relative to a control, in per cent. A high value points to strong suppression.
